Data published in ChEMBL document CHEMBL3045565, “Microwave synthesis, characterization and bio-efficacy evaluation of novel chalcone based 6-carbethoxy-2-cyclohexen-1-one and 2H-indazol-3-ol derivatives” (Eur J Med Chem, 2013).
Converted amounts (≈) assume the structure as drawn.

Columns and labels:
Format in all cases: functional
Xanthomonas oryzae [1] = assay: Antibacterial activity against Xanthomonas oryzae ITCC B-47 assessed as as growth inhibition at 100 ug/disk after 24 hr by disk diffusion method; details: ITCC B-47, 24 h, read-out: DIZ
Dickeya chrysanthemi [2] = assay: Antibacterial activity against Erwinia chrysanthemi ITCC B-40 assessed as as growth inhibition at 100 ug/disk after 24 hr by disk diffusion method; details: ITCC B-40, 24 h, read-out: DIZ
How it was run: (§1)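 Disk diffusion on nutrient agar. Strains kept on NA slants at 37 °C and subcultured in nutrient broth before testing. A log-phase culture was spread on solidified medium, and sterile disks were loaded with compound from DMSO stock. DMSO served as control, with commercial antibiotics for reference. Plates ran 24 h at 37 °C, and inhibition zones (mm) were read in quadruplicate.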

Rhizoctonia solani = assay: Antifungal activity against Rhizoctonia solani ITCC 5563 by food poisoning method
How it was run: (§2)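 Poisoned food technique on PDA at several concentrations. A 5 mm mycelial plug from the growing edge of a 2-week-old colony was placed inoculum-side down at the plate centre. Plates incubated at 27 °C until control growth was nearly complete. Colony diameter measured, percent inhibition calculated against control, LC50 derived. Four replicates per treatment.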

Athelia rolfsii = assay: Antifungal activity against Athelia rolfsii ITCC 6181 by food poisoning method; details: Agroathelia rolfsii; how it was run: as §2
[3] = tested on: Radical scavenging activity; assay: Antioxidant activity assessed as DPPH free radical scavenging activity at 400 ug/mL after 20 min by UV-Vis spectrophotometric analysis
How it was run: (§3)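 DPPH radical scavenging: samples were held at room temperature for 20 min in the dark, and absorbance was read at 517 nm. The control contained DMSO without compound, and methanol was used for baseline correction. Scavenging percentage was calculated from the absorbances.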

[4] = tested on: Radical scavenging activity; assay: Antioxidant activity assessed as DPPH free radical scavenging activity at 500 ug/mL after 20 min by UV-Vis spectrophotometric analysis; how it was run: as §3
[5] = tested on: Radical scavenging activity; assay: Antioxidant activity assessed as DPPH free radical scavenging activity at 300 ug/mL after 20 min by UV-Vis spectrophotometric analysis; how it was run: as §3
[6] = tested on: Radical scavenging activity; assay: Antioxidant activity assessed as DPPH free radical scavenging activity at 100 ug/mL after 20 min by UV-Vis spectrophotometric analysis; how it was run: as §3
[7] = tested on: Radical scavenging activity; assay: Antioxidant activity assessed as DPPH free radical scavenging activity at 200 ug/mL after 20 min by UV-Vis spectrophotometric analysis; how it was run: as §3
[8] = tested on: Radical scavenging activity; assay: Antioxidant activity assessed as DPPH free radical scavenging activity at 60 ug/mL after 20 min by UV-Vis spectrophotometric analysis; how it was run: as §3
[9] = tested on: Radical scavenging activity; assay: Antioxidant activity assessed as DPPH free radical scavenging activity at 80 ug/mL after 20 min by UV-Vis spectrophotometric analysis; how it was run: as §3
[10] = tested on: Radical scavenging activity; assay: Antioxidant activity assessed as DPPH free radical scavenging activity at 40 ug/mL after 20 min by UV-Vis spectrophotometric analysis; how it was run: as §3
[11] = tested on: Radical scavenging activity; assay: Antioxidant activity assessed as DPPH free radical scavenging activity at 20 ug/mL after 20 min by UV-Vis spectrophotometric analysis; how it was run: as §3
[12] = tested on: Radical scavenging activity; assay: Antioxidant activity assessed as DPPH free radical scavenging activity at 10 ug/mL after 20 min by UV-Vis spectrophotometric analysis; how it was run: as §3
[13] = tested on: Radical scavenging activity; assay: Antioxidant activity assessed as DPPH free radical scavenging activity after 20 min by UV-Vis spectrophotometric analysis; design: concentration or dose not given beside the values; how it was run: as §3
Klebsiella pneumoniae [14] = assay: Antibacterial activity against Klebsiella pneumoniae MTCC 7028 assessed as growth inhibition after 24 hr by broth dilution method; details: MTCC 7028, 24 h
How it was run: (§4)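 Broth dilution, with streptomycin as the standard. MIC was taken as the lowest concentration giving more than 90% bacterial inhibition.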

Pseudomonas aeruginosa [15] = assay: Antibacterial activity against Pseudomonas aeruginosa MTCC 2581 assessed as growth inhibition at 100 ug/disk after 24 hr by disk diffusion method; details: MTCC 2581, 24 h, read-out: DIZ; how it was run: as §1
Staphylococcus aureus [16] = assay: Antibacterial activity against Staphylococcus aureus MTCC 3160 assessed as growth inhibition at 100 ug/disk after 24 hr by disk diffusion method; details: MTCC 3160, 24 h, read-out: DIZ; how it was run: as §1
Klebsiella pneumoniae [17] = assay: Antibacterial activity against Klebsiella pneumoniae MTCC 7028 assessed as growth inhibition at 100 ug/disk after 24 hr by disk diffusion method; details: MTCC 7028, 24 h, read-out: DIZ; how it was run: as §1
Bacillus pumilus [18] = assay: Antibacterial activity against Bacillus pumilus MTCC 2466 assessed as growth inhibition at 100 ug/disk after 24 hr by disk diffusion method; details: MTCC 2466, 24 h, read-out: DIZ; how it was run: as §1
Bacillus thuringiensis [19] = assay: Antibacterial activity against Bacillus thuringiensis MTCC 6941 assessed as growth inhibition at 100 ug/disk after 24 hr by disk diffusion method; details: MTCC 6941, 24 h, read-out: DIZ; how it was run: as §1
Xanthomonas oryzae [20] = assay: Antibacterial activity against Xanthomonas oryzae ITCC B-47 assessed as as growth inhibition at 25 ug/disk after 24 hr by disk diffusion method; details: ITCC B-47, 24 h, read-out: DIZ
Dickeya chrysanthemi [21] = assay: Antibacterial activity against Erwinia chrysanthemi ITCC B-40 assessed as as growth inhibition at 25 ug/disk after 24 hr by disk diffusion method; details: ITCC B-40, 24 h, read-out: DIZ
Pseudomonas aeruginosa [22] = assay: Antibacterial activity against Pseudomonas aeruginosa MTCC 2581 assessed as growth inhibition at 25 ug/disk after 24 hr by disk diffusion method; details: MTCC 2581, 24 h, read-out: DIZ
Staphylococcus aureus [23] = assay: Antibacterial activity against Staphylococcus aureus MTCC 3160 assessed as growth inhibition at 25 ug/disk after 24 hr by disk diffusion method; details: MTCC 3160, 24 h, read-out: DIZ
Klebsiella pneumoniae [24] = assay: Antibacterial activity against Klebsiella pneumoniae MTCC 7028 assessed as growth inhibition at 25 ug/disk after 24 hr by disk diffusion method; details: MTCC 7028, 24 h, read-out: DIZ
Bacillus pumilus [25] = assay: Antibacterial activity against Bacillus pumilus MTCC 2466 assessed as growth inhibition at 25 ug/disk after 24 hr by disk diffusion method; details: MTCC 2466, 24 h, read-out: DIZ
Bacillus thuringiensis [26] = assay: Antibacterial activity against Bacillus thuringiensis MTCC 6941 assessed as growth inhibition at 25 ug/disk after 24 hr by disk diffusion method; details: MTCC 6941, 24 h, read-out: DIZ
Dickeya chrysanthemi [27] = assay: Antibacterial activity against Erwinia chrysanthemi ITCC B-40 assessed as as growth inhibition after 24 hr by broth dilution method; details: ITCC B-40, 24 h; how it was run: as §4
[28] = tested on: Radical scavenging activity; assay: Antioxidant activity assessed as DPPH free radical scavenging activity at 0.8 ug/mL after 20 min by UV-Vis spectrophotometric analysis
How it was run: (§5)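 DPPH radical scavenging: samples held at room temperature for 20 min in the dark, then absorbance read at 517 nm. Control was DMSO without compound; methanol used for baseline correction. Percent scavenging calculated from absorbance relative to control.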

[29] = tested on: Radical scavenging activity; assay: Antioxidant activity assessed as DPPH free radical scavenging activity at 0.4 ug/mL after 20 min by UV-Vis spectrophotometric analysis; how it was run: as §5
[30] = tested on: Radical scavenging activity; assay: Antioxidant activity assessed as DPPH free radical scavenging activity at 0.2 ug/mL after 20 min by UV-Vis spectrophotometric analysis; how it was run: as §5
[31] = tested on: Radical scavenging activity; assay: Antioxidant activity assessed as DPPH free radical scavenging activity at 0.1 ug/mL after 20 min by UV-Vis spectrophotometric analysis; how it was run: as §5
[32] = tested on: Radical scavenging activity; assay: Antioxidant activity assessed as DPPH free radical scavenging activity at 4 ug/mL after 20 min by UV-Vis spectrophotometric analysis; how it was run: as §5
[33] = tested on: Radical scavenging activity; assay: Antioxidant activity assessed as DPPH free radical scavenging activity at 2 ug/mL after 20 min by UV-Vis spectrophotometric analysis; how it was run: as §5
[34] = tested on: Radical scavenging activity; assay: Antioxidant activity assessed as DPPH free radical scavenging activity at 3 ug/mL after 20 min by UV-Vis spectrophotometric analysis; how it was run: as §5
[35] = tested on: Radical scavenging activity; assay: Antioxidant activity assessed as DPPH free radical scavenging activity at 1 ug/mL after 20 min by UV-Vis spectrophotometric analysis; how it was run: as §5
[36] = tested on: Radical scavenging activity; assay: Antioxidant activity assessed as DPPH free radical scavenging activity at 0.6 ug/mL after 20 min by UV-Vis spectrophotometric analysis; how it was run: as §5

SMILES | zone of inhibition at 100 µg/disc (Xanthomonas oryzae [1]) [mm] | zone of inhibition at 100 µg/disc (Dickeya chrysanthemi [2]) [mm] | LC50 (Rhizoctonia solani) [µg/mL] | LC50 (Athelia rolfsii) [µg/mL] | Activity [13] [%] | IC50 [13] [µg/mL] | zone of inhibition at 100 µg/disc (Pseudomonas aeruginosa [15]) [mm] | zone of inhibition at 100 µg/disc (Staphylococcus aureus [16]) [mm] | zone of inhibition at 100 µg/disc (Klebsiella pneumoniae [17]) [mm] | zone of inhibition at 100 µg/disc (Bacillus pumilus [18]) [mm] | zone of inhibition at 100 µg/disc (Bacillus thuringiensis [19]) [mm] | zone of inhibition at 25 µg/disc (Xanthomonas oryzae [20]) [mm] | zone of inhibition at 25 µg/disc (Dickeya chrysanthemi [21]) [mm] | zone of inhibition at 25 µg/disc (Pseudomonas aeruginosa [22]) [mm] | zone of inhibition at 25 µg/disc (Staphylococcus aureus [23]) [mm] | zone of inhibition at 25 µg/disc (Klebsiella pneumoniae [24]) [mm] | zone of inhibition at 25 µg/disc (Bacillus pumilus [25]) [mm] | zone of inhibition at 25 µg/disc (Bacillus thuringiensis [26]) [mm] | MIC (Dickeya chrysanthemi [27]) [µg/mL] | also measured
O=c1[nH][nH]c2c1C(c1ccccc1)CC(c1ccc(F)cc1)=C2 (centres undefined) | 0 | 0 | 669 (≈ 2180 µM) | 912 (≈ 2980 µM) | 70.5 | 23.71 (≈ 77.4 µM) | 0 | 0 | 15 | 0 | 0 |  |  |  |  |  |  |  |  | Activity [3]: 90.8%; Activity [4]: 90.8%; Activity [5]: 90.7%; Activity [6]: 91%; Activity [7]: 92.2%; Activity [8]: 86.9%; Activity [9]: 89%; Activity [10]: 70.5%; Activity [11]: 30.4%; Activity [12]: 23.5%; MIC (Klebsiella pneumoniae [14]): 24.7 µg/mL (≈ 80.6 µM)
CC1(C)S[C@@H]2[C@H](NC(=O)[C@H](N)c3ccccc3)C(=O)N2[C@H]1C(=O)O [AMPICILLIN] |  |  |  |  |  |  |  |  |  |  |  | 5 | 20 | 10 | 10 | 10 | 20 | 0 |  | 
CN[C@@H]1[C@H](O[C@H]2[C@H](O[C@H]3[C@H](O)[C@@H](O)[C@H](N=C(N)N)[C@@H](O)[C@@H]3N=C(N)N)O[C@@H](C)[C@]2(O)C=O)O[C@@H](CO)[C@H](O)[C@H]1O [STREPTOMYCIN] |  |  |  |  |  |  |  |  |  |  |  | 20 | 20 | 20 | 20 | 20 | 15 | 20 | 4.6 (≈ 7.91 µM) | MIC (Klebsiella pneumoniae [14]): 3.1 µg/mL (≈ 5.33 µM)
NC[C@H]1O[C@H](O[C@H]2[C@H](O)[C@@H](O[C@H]3O[C@H](CO)[C@@H](O)[C@H](N)[C@H]3O)[C@H](N)C[C@@H]2N)[C@H](O)[C@@H](O)[C@@H]1O [KANAMYCIN] |  |  |  |  |  |  |  |  |  |  |  | 0 | 0 | 0 | 10 | 15 | 0 | 15 |  | 
O=C(O)c1cc(O)c(O)c(O)c1 [GALLIC ACID] |  |  |  |  | 21.4 | 1.28 (≈ 7.52 µM) |  |  |  |  |  |  |  |  |  |  |  |  |  | Activity [28]: 34.4%; Activity [29]: 21.4%; Activity [30]: 15.8%; Activity [31]: 13.9%; Activity [32]: 89.9%; Activity [33]: 73.6%; Activity [34]: 88.9%; Activity [35]: 41%; Activity [36]: 28%
CCOC(=O)C1C(=O)C=C(c2ccccc2)CC1c1ccc(OC)cc1 (centres undefined) | 0 | 15 | 116 (≈ 331 µM) | 347 (≈ 990 µM) | 2.69 |  | 0 | 0 | 0 | 0 | 0 |  |  |  |  |  |  |  | 5.9 (≈ 16.8 µM) | 
O=[N+]([O-])c1cccc(C2CC(c3ccc(F)cc3)=Cc3n[nH]c(O)c32)c1 (centres undefined) | 0 | 0 | 528 (≈ 1500 µM) | 796 (≈ 2270 µM) | 67.9 | 19.81 (≈ 56.4 µM) | 0 | 0 | 0 | 0 | 0 |  |  |  |  |  |  |  |  | Activity [3]: 90.9%; Activity [4]: 91.1%; Activity [5]: 90.5%; Activity [6]: 90.8%; Activity [7]: 92.3%; Activity [8]: 86.4%; Activity [9]: 90.1%; Activity [10]: 67.9%; Activity [11]: 35.9%; Activity [12]: 22.6%
CCOC(=O)C1C(=O)C=C(c2ccc(Cl)cc2)CC1c1ccc(OC)cc1 (centres undefined) | 0 | 15 | 58 (≈ 151 µM) | 372 (≈ 967 µM) | 4.74 |  | 0 | 0 | 0 | 0 | 0 |  |  |  |  |  |  |  | 73.6 (≈ 191 µM) | 
